FLuc act counter: FLuc activators, initial screening, artefact control for FLuc-dependent activation tests, biochemical, ATPlite luminescence; Luciferin 4-monooxygenase (Photinus pyralis), P08659; ATPlite luciferase biochemical, 10 min; 0 = ATP-free wells, 1 = DMSO control; activation factor at 10 µM; 200,000 tested, under 10 active;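 active = luciferase activation factor, scaled between plate controls, of at least 2 with compound at 10 µM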
Target sequence (P08659 whole entry, looked up): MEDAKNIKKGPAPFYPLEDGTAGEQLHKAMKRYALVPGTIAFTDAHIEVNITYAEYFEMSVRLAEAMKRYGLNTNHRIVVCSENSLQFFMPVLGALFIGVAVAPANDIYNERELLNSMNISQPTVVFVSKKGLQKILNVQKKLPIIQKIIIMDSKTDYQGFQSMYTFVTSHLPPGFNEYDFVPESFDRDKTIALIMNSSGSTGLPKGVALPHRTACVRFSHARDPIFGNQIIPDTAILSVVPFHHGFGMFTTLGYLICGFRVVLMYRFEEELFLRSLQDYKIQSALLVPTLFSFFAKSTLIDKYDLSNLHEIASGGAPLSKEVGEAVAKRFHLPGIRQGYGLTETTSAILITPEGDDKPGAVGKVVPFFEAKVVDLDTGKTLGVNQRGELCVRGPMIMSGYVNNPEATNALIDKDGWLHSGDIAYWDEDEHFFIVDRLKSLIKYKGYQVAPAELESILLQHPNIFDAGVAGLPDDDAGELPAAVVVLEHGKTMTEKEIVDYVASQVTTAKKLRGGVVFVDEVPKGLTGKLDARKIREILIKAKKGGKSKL
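System: Luciferase/luciferin detection reagent, cell-free biochemical luciferase assay | Medium: PBS buffer for ATP | Dosing: Test compounds dosed from 2 mM stocks in 100% DMSO | Timing: 10 min at ambient temperature | Signal: Luminescence measurement of luciferase light output | Evaluation: Luciferase activation, seen as luminescence increase over controls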
C8 TRAIL sens: viability loss with TRAIL in NB7+C8 cells, primary screen, TRAIL sensitizer project, cell-based, ATPlite luminescence | inhibition (viability loss, TRAIL sensitization), % at 10 µM | 360,000 tested, 1% active | AID 624354, 2012;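 active = compounds causing at least 50% loss of cell viability in the single-dose screen, relative to plate controls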
PPC-1+TRAIL kill: compounds killing PPC-1 cancer cells with TRAIL present, primary screen, TRAIL potentiator project, ATPLite luminescence, uHTS. PPC-1 cells + TRAIL, ATPLite viability luminescence. cell killing (% activity), % at 4 µM or 5 µM. 220,000 tested, 0.41% active. AID 1443, 2008;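 active = cell killing above 50% in the first pass at 4 µM, then a duplicate retest at 5 µM averaging 50% or more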
FLuc inh counter: firefly luciferase enzyme inhibitors, primary screen, artefact control for luciferase-based inhibitor screens, biochemical, luminescence, ATPLite; AID 1006, 2008; inhibition, % at 10 µM; Luciferin 4-monooxygenase (Photinus pyralis), P08659; 200,000 tested, 1.5% active; 10 min;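 active = inhibition above about 50% when tested at 10 µM, limit read from the data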
PPC-1 tox: cytotoxicity in PPC-1 cells, confirmation, cytotoxicity control for TRAIL apoptosis potentiator project, cell-based, ATP content luminescence. shares compounds with PPC-1+TRAIL kill. PPC-1 viability, ATPlite luminescence, overnight. cytotoxicity, % at 5 µM. 1,200 tested, 50% active. AID 1447, 2008;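 active = reconfirmed compounds whose average cytotoxicity reaches 50% or more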
Large screens that a line does not name were inactive (follow-up assays come after a bar, where shown). In the library only some 1.6% were active in any assay of this set; here they are far more common.

CCCCCCN1C[C@@H](O)[C@H](n2cc(C3CC3)nn2)C[C@@H]1c1ccc(Cl)cc1	none (no result: FLuc act counter, PPC-1+TRAIL kill, FLuc inh counter)
CCN(CC(=O)Nc1c(C(=O)OC)[nH]c2ccc(Cl)cc12)c1ccc2c(c1)OCO2	none | PPC-1 tox inactive
CN(C)CCCN(C(=O)c1ccc(S(=O)(=O)N2CCc3ccccc32)cc1)c1nc2ccc(F)cc2s1	none (no result: FLuc act counter, PPC-1+TRAIL kill, FLuc inh counter)
Cc1ccc(C(=O)/C=C/Nc2ccccc2C(N)=O)cc1	C8 TRAIL sens 90.2, PPC-1+TRAIL kill 93.0, FLuc inh counter 96.7 | PPC-1 tox 92.6
Cc1ccc(Nc2nc(N)nc(CN3CCN(c4ccccc4)CC3)n2)cc1Cl	none
CC1CCCC/C1=N\NS(=O)(=O)c1ccc(Br)cc1 (configuration not stated)	none | PPC-1 tox inactive
Cc1cccc(NC(=O)c2ccc3c(c2)OCCO3)c1C	none (no result: FLuc act counter, PPC-1+TRAIL kill, FLuc inh counter)
O=C(Nc1nc2c(s1)CN(Cc1ccccc1)CC2)C1CCC1	none
CCOC(=O)C[n+]1c(C)sc2ccc(OC)cc21	none | PPC-1 tox inactive
Cc1ccccc1NC(=O)c1ccc2c(c1)OCCO2	none | PPC-1 tox inactive
Cc1c(NC(=O)c2cc(-n3cnnc3)ccc2Cl)cccc1-c1nc2ccccc2s1	C8 TRAIL sens 77.6, PPC-1+TRAIL kill 61.1, FLuc inh counter 79.1 | PPC-1 tox 57.6
O=C(O/N=C(\c1ccccc1)c1ccncc1)c1ccccc1Cl	none
COc1cc(/C=C(/C#N)c2nc3ccccc3[nH]2)ccc1OCC(=O)Nc1ccccc1C	C8 TRAIL sens 87 | PPC-1 tox inactive
COc1ccc(/C=N/Nc2nnc(Cc3ccccc3)c(=O)[nH]2)cc1OC	C8 TRAIL sens 67.9, PPC-1+TRAIL kill 59.2 (no result: FLuc act counter, FLuc inh counter) | PPC-1 tox 58.9
O=C(NC1CCCC1)C1c2ccccc2OCC(=O)N1C1CC1 (configuration not stated)	none (no result: FLuc act counter, PPC-1+TRAIL kill, FLuc inh counter)
CON(C)C(=O)CC1(CN(Cc2ccccc2)C(=O)OC(C)(C)C)CCCCC1	none (no result: FLuc act counter, PPC-1+TRAIL kill, FLuc inh counter)
O=C(CSc1nnc(-c2ccccc2Cl)o1)Nc1ccc2c(c1)OCCO2	none
COc1ccc(OC)c(C(=O)/C=C/c2ccccc2C(F)(F)F)c1	none | PPC-1 tox inactive
Nc1nc(CCl)nc(Nc2ccc3ccccc3c2)n1	C8 TRAIL sens 95, PPC-1+TRAIL kill 96 (no result: FLuc act counter, FLuc inh counter) | PPC-1 tox 95
OC(c1cc(-c2ccc(Cl)cc2)nc2ccccc12)C1CCCCN1 (configuration not stated)	none (no result: FLuc act counter, FLuc inh counter) | PPC-1 tox inactive
O=C(CCl)N=c1sccn1Cc1cccc2ccccc12	C8 TRAIL sens 95, PPC-1+TRAIL kill 97 | PPC-1 tox 98
O=C1CCC(=O)N1c1nc2nc(-c3ccccc3)cc(-c3ccccc3)n2n1	none | PPC-1 tox inactive
COc1ccc(-c2cnnc(N/N=C/c3ccc(OC)c(OC)c3)n2)cc1	none
CC(C)c1ccc(-c2nc3ccccc3s2)cc1	C8 TRAIL sens 93.3, PPC-1+TRAIL kill 91.1 (no result: FLuc act counter, FLuc inh counter) | PPC-1 tox 92.0
Cc1cccc(C)c1NC(=O)C1(C)CSCC(=O)N1Cc1ccco1 (configuration not stated)	none (no result: FLuc act counter, PPC-1+TRAIL kill, FLuc inh counter)
CC(=O)N=c1sc2cc(C)ccc2n1C	none | PPC-1 tox inactive
Cc1ccccc1Cn1ccc(NC(=O)CCSc2nc(-c3ccco3)cc(C(F)(F)F)n2)n1	none | PPC-1 tox inactive
O=c1[nH][nH]c(=O)c2nc(Nc3ccccc3)ncc12	none (no result: FLuc act counter, PPC-1+TRAIL kill, FLuc inh counter)
COc1ccc(/C=N/Nc2nncc3ccccc23)cc1	C8 TRAIL sens 91.2, PPC-1+TRAIL kill 94.6, FLuc inh counter 97.2 | PPC-1 tox 94.8
COc1ccccc1NC(=O)CSc1nnc(-c2ccc(C)cc2)o1	none | PPC-1 tox 53
O=C(Nc1ccncc1)c1ccc2c(c1)OCCO2	none
CCOc1cc(C(=S)N2CCN(C)CC2)ccc1OCC(=O)N1CCOCC1	none | PPC-1 tox inactive
CN(C(=O)c1cncc(Br)c1)C1C2CC3CC(C2)CC1C3 (configuration not stated)	none (no result: FLuc act counter, PPC-1+TRAIL kill, FLuc inh counter)
Cc1ccc(OCCn2c(NC(=O)c3ccco3)nc3ccccc32)cc1	none
COc1ccc(-n2nc3c(c2NC(=O)c2ccc4c(c2)OCO4)CS(=O)(=O)C3)cc1	none (no result: FLuc act counter, PPC-1+TRAIL kill, FLuc inh counter)
c1ccc(-c2nc3ccccc3[nH]2)nc1	none
O=C1c2cccc3c([N+](=O)[O-])ccc(c23)C(=O)N1CCc1ccccn1	none (no result: FLuc act counter, FLuc inh counter) | PPC-1 tox inactive
CC1CCCCN1C(=O)CSc1nc(C2CC2)nc2ccccc12 (configuration not stated)	none (no result: FLuc act counter, PPC-1+TRAIL kill, FLuc inh counter)
O=[N+]([O-])c1ccc(S(=O)(=O)N2CCN(c3ccc(N4CCOCC4)nn3)CC2)cc1	none (no result: FLuc act counter, PPC-1+TRAIL kill, FLuc inh counter)
CNC[C@@H]1Oc2cc(Br)ccc2S(=O)(=O)N([C@H](C)CO)C[C@@H]1C	none (no result: FLuc act counter, PPC-1+TRAIL kill, FLuc inh counter)
